Source: ChEMBL document CHEMBL4689842, “EUbOPEN Chemogenomics Library wave 1” (2021)
Several values for one entry are separate records, joined by “and”; a condition that tells them apart may be missing. Identical values can stand only once.

System: U2OS
Assay: Multiplex assay against U2OS
Type: toxicity, cell-based
Conditions: human
Summary of the method: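 Hoechst33342, BioTracker Green Microtubule Cytoskeleton Dye, MitoTracker Red and Annexin V Alexa Fluor 680 were added to live cells at seeding, and imaging on a CQ1 microscope at 37°C and 5% CO2 followed compound addition. Gating by CellPathfinder machine learning separated cells into Hoechst high-intensity objects or normal cells, then normal cells into healthy, pyknosed or fragmented nuclei, then pyknosed cells into mitotic or apoptotic. Per cents of healthy-nucleus cells are reported for the tubulin, mitochondrial-mass and membrane-permeability phenotypes.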

[1] = 12 h, 1 µM, compound concentration 1 uM, replicate 1
[2] = 12 h, 1 µM, compound concentration 1 uM, replicate 2
[3] = 12 h, 10 µM, compound concentration 10 uM, replicate 1
[4] = 12 h, 10 µM, compound concentration 10 uM, replicate 2
[5] = 24 h, 1 µM, compound concentration 1 uM, replicate 1
[6] = 24 h, 1 µM, compound concentration 1 uM, replicate 2
[7] = 24 h, 10 µM, compound concentration 10 uM, replicate 1
[8] = 24 h, 10 µM, compound concentration 10 uM, replicate 2
[9] = 48 h, 10 µM, compound concentration 10 uM, replicate 1
[10] = 48 h, 10 µM, compound concentration 10 uM, replicate 2

## COc1cc2nccc(Oc3ccc(NC(=O)Nc4cc(C)on4)c(Cl)c3)c2cc1OC.O
[1]
  Population Apoptotic (%): 50% and 42%
  Population Fragmented Nuclei (%): 7% and 3%
  Population Healthy Nuclei (%): 86% and 89%
  Population Membrane Permeable-Phenotype (%): 26%
  Population Mitotic Cells (%): 50% and 57%
  Population Normal (%): 95% and 98%
  Population Pyknosed Nuclei (%): 6% and 7%
  Total Cell Count: 193 and 192
[2]
  Population Apoptotic (%): 0%
  Population Fragmented Nuclei (%): 10% and 8%
  Population Healthy Nuclei (%): 77% and 91%
  Population Hoechst High Intensity Objects (%): 6% and 14%
  Population Membrane Permeable-Phenotype (%): 25% and 19%
  Population Mitochondria Different-Phenotype (%): 61% and 24%
  Population Mitotic Cells (%): 0%
  Population Normal (%): 93% and 85%
  Population Pyknosed Nuclei (%): 12% and 0%
  Population Tubulin-Different-Phenotype (%): 19%
  Total Cell Count: 132 and 71
[3]
  Population Apoptotic (%): 70%
  Population Fragmented Nuclei (%): 16%
  Population Healthy Nuclei (%): 57%
  Population Hoechst High Intensity Objects (%): 11%
  Population Membrane Permeable-Phenotype (%): 25%
  Population Mitochondria Different-Phenotype (%): 96%
  Population Mitotic Cells (%): 30%
  Population Normal (%): 88%
  Population Pyknosed Nuclei (%): 25%
  Population Tubulin-Different-Phenotype (%): 100%
  Total Cell Count: 152
[4]
  Population Apoptotic (%): 71%
  Population Fragmented Nuclei (%): 11%
  Population Healthy Nuclei (%): 75%
  Population Hoechst High Intensity Objects (%): 3%
  Population Membrane Permeable-Phenotype (%): 36%
  Population Mitochondria Different-Phenotype (%): 97%
  Population Mitotic Cells (%): 28%
  Population Normal (%): 96%
  Population Pyknosed Nuclei (%): 12%
  Population Tubulin-Different-Phenotype (%): 97%
  Total Cell Count: 58
[5]
  Population Apoptotic (%): 73% and 33%
  Population Healthy Nuclei (%): 62% and 92%
  Population Membrane Permeable-Phenotype (%): 42% and 15%
  Population Mitotic Cells (%): 26% and 66%
  Population Normal (%): 95% and 98%
  Total Cell Count: 272 and 251
[6]
  Population Apoptotic (%): 83% and 100%
  Population Fragmented Nuclei (%): 17% and 9%
  Population Healthy Nuclei (%): 58% and 89%
  Population Hoechst High Intensity Objects (%): 15% and 9%
  Population Membrane Permeable-Phenotype (%): 47% and 17%
  Population Mitotic Cells (%): 16% and 0%
  Population Normal (%): 84% and 90%
  Population Pyknosed Nuclei (%): 24% and 0%
  Total Cell Count: 159 and 78
[7]
  Population Apoptotic (%): 82%
  Population Fragmented Nuclei (%): 28%
  Population Healthy Nuclei (%): 42%
  Population Hoechst High Intensity Objects (%): 8%
  Population Membrane Permeable-Phenotype (%): 61%
  Population Mitochondria Different-Phenotype (%): 98%
  Population Mitotic Cells (%): 17%
  Population Normal (%): 91%
  Population Pyknosed Nuclei (%): 29%
  Population Tubulin-Different-Phenotype (%): 100%
  Total Cell Count: 142
[8]
  Population Apoptotic (%): 92%
  Population Fragmented Nuclei (%): 16%
  Population Healthy Nuclei (%): 60%
  Population Hoechst High Intensity Objects (%): 3%
  Population Membrane Permeable-Phenotype (%): 67%
  Population Mitochondria Different-Phenotype (%): 100%
  Population Mitotic Cells (%): 7%
  Population Normal (%): 96%
  Population Pyknosed Nuclei (%): 23%
  Population Tubulin-Different-Phenotype (%): 97%
  Total Cell Count: 58
[9]
  Population Apoptotic (%): 91%
  Population Fragmented Nuclei (%): 41%
  Population Healthy Nuclei (%): 15%
  Population Hoechst High Intensity Objects (%): 13%
  Population Membrane Permeable-Phenotype (%): 86%
  Population Mitochondria Different-Phenotype (%): 100%
  Population Mitotic Cells (%): 8%
  Population Normal (%): 86%
  Population Pyknosed Nuclei (%): 42%
  Population Tubulin-Different-Phenotype (%): 100%
  Total Cell Count: 153
[10]
  Population Apoptotic (%): 87%
  Population Fragmented Nuclei (%): 13%
  Population Healthy Nuclei (%): 67%
  Population Hoechst High Intensity Objects (%): 15%
  Population Membrane Permeable-Phenotype (%): 96%
  Population Mitotic Cells (%): 12%
  Population Normal (%): 84%
  Population Pyknosed Nuclei (%): 18%
  Total Cell Count: 62
